Active and inactive are the calls of the source. No cut-off for these calls is given here.
Experiments:
[1] = target: T1, Potassium voltage-gated channel subfamily A member 3 (Homo sapiens, UniProt P22001); assay: Inhibition of human Kv1.3 expressed in Xenopus laevis oocytes at 1 uM at -90 mV holding potential by two-electrode voltage clamp assay relative to control
[2] = target: Potassium voltage-gated channel subfamily A member 1 (Rattus norvegicus) (UniProt P10499); assay: Inhibition of rat Kv1.1 expressed in Xenopus laevis oocytes at 1 uM at -90 mV holding potential by two-electrode voltage clamp assay relative to control; assay type: cell-based
[3] = target: Potassium voltage-gated channel subfamily A member 4 (Rattus norvegicus) (UniProt P15385); assay: Inhibition of rat Kv1.4 expressed in Xenopus laevis oocytes at 1 uM at -90 mV holding potential by two-electrode voltage clamp assay relative to control; assay type: cell-based
[4] = target: Potassium voltage-gated channel subfamily A member 4 (Homo sapiens, UniProt P22459); assay: Inhibition of human Kv1.4 expressed in CHO cells at -80 mV holding potential by whole cell automated patch clamp method; assay type: cell-based
In short: (§1)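 Human channels stably expressed in CHO cells, dissociated with 0.05% trypsin-EDTA, held in serum-free medium and resuspended in extracellular solution just before recording. Whole-cell QPatch recordings used a -80 mV holding potential and 500 ms steps to +30 mV at 0.067 Hz. Series resistance was 80% compensated with P/n leak subtraction. After 0.1% DMSO vehicle, four escalating concentrations were applied cumulatively.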

[5] = target: Potassium voltage-gated channel subfamily A member 2 (Homo sapiens, UniProt P16389); assay: Inhibition of human Kv1.2 expressed in CHO cells at -80 mV holding potential by whole cell automated patch clamp method; assay type: cell-based
In short: as §1

[6] = target: Potassium voltage-gated channel subfamily A member 6 (Homo sapiens, UniProt P17658); assay: Inhibition of human Kv1.6 expressed in CHO cells at -80 mV holding potential by whole cell automated patch clamp method; assay type: cell-based
In short: as §1

[7] = target: Potassium voltage-gated channel subfamily A member 6 (Rattus norvegicus) (UniProt P17659); assay: Inhibition of rat Kv1.6 expressed in Xenopus laevis oocytes at 1 uM at -90 mV holding potential by two-electrode voltage clamp assay relative to control; assay type: cell-based
[8] = target: T1, Potassium voltage-gated channel subfamily A member 3; assay: Inhibition of human Kv1.3 expressed in CHO cells at -80 mV holding potential by whole cell automated patch clamp method; assay type: cell-based
In short: as §1
Target sequence in this assay (P22001 whole entry): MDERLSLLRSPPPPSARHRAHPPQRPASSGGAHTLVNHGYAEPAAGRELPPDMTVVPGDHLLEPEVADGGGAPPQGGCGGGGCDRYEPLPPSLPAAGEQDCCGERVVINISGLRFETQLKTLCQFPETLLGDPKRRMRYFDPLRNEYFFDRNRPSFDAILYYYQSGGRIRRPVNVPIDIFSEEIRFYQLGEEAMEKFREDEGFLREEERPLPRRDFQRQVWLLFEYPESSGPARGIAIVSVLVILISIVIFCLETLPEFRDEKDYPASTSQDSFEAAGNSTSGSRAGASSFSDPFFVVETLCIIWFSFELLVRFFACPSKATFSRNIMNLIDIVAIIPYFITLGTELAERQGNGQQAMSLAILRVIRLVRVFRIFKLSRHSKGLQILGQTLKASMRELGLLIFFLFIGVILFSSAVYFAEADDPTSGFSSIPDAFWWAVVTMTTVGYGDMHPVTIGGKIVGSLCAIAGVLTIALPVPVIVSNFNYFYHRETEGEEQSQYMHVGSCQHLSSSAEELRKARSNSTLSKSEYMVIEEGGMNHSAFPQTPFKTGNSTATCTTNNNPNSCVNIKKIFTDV

[9] = tested on: Potassium voltage-gated channel subfamily H member 1 (Homo sapiens); assay: Inhibition of human Kv10.1 expressed in Xenopus laevis oocytes at 1 uM at -90 mV holding potential by two-electrode voltage clamp assay relative to control
[10] = target: Potassium voltage-gated channel subfamily A member 5 (Rattus norvegicus) (UniProt P19024); assay: Inhibition of rat Kv1.5 expressed in Xenopus laevis oocytes at 1 uM at -90 mV holding potential by two-electrode voltage clamp assay relative to control; assay type: cell-based
[11] = target: Potassium voltage-gated channel subfamily A member 2 (Rattus norvegicus) (UniProt P63142); assay: Inhibition of rat Kv1.2 expressed in Xenopus laevis oocytes at 1 uM at -90 mV holding potential by two-electrode voltage clamp assay relative to control; assay type: cell-based
[12] = target: Potassium voltage-gated channel subfamily A member 5 (Homo sapiens, UniProt P22460); assay: Inhibition of human Kv1.5 expressed in CHO cells at -80 mV holding potential by whole cell automated patch clamp method; assay type: cell-based
[13] = target: Potassium voltage-gated channel subfamily A member 1 (Homo sapiens, UniProt Q09470); assay: Inhibition of human Kv1.1 expressed in CHO cells at -80 mV holding potential by whole cell automated patch clamp method; assay type: cell-based
In short: as §1

[14] = target: T1, Potassium voltage-gated channel subfamily A member 3; assay: Inhibition of human Kv1.3 expressed in Xenopus laevis oocytes at -90 mV holding potential by two-electrode voltage clamp assay
Target sequence in this assay (P22001 whole entry, looked up): as the sequence (P22001 whole entry) above

[15] = target: Potassium voltage-gated channel subfamily A member 4 (Rattus norvegicus, UniProt P15385); assay: Inhibition of rat Kv1.4 expressed in Xenopus laevis oocytes at -90 mV holding potential by two-electrode voltage clamp assay; assay type: cell-based
In short: (§2)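 Stage V-VI Xenopus laevis oocytes were injected with 50 nL cRNA (1 ng/nL). Currents were recorded by two-electrode voltage clamp. IC50 values come from at least 3 independent experiments and are given as mean ± standard error.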

[16] = target: Potassium voltage-gated channel subfamily A member 6 (Rattus norvegicus, UniProt P17659); assay: Inhibition of rat Kv1.6 expressed in Xenopus laevis oocytes at -90 mV holding potential by two-electrode voltage clamp assay; assay type: cell-based
In short: as §2

Potassium voltage-gated channel subfamily A member 2 (Rattus norvegicus), sequence (P63142 whole entry): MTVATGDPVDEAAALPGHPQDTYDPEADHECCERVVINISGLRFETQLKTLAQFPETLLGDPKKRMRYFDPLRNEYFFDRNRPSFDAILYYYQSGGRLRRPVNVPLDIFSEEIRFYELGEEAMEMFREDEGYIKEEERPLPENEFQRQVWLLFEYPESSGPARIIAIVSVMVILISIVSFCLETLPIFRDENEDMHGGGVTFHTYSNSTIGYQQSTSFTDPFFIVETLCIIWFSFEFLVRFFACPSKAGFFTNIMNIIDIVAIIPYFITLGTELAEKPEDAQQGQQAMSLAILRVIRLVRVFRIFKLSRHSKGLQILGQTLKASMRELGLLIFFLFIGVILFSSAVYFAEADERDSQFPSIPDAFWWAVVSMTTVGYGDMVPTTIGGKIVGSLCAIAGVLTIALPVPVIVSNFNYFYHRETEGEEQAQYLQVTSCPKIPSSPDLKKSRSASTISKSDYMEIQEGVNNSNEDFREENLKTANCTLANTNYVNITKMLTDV
Potassium voltage-gated channel subfamily A member 5, sequence (P22460 whole entry): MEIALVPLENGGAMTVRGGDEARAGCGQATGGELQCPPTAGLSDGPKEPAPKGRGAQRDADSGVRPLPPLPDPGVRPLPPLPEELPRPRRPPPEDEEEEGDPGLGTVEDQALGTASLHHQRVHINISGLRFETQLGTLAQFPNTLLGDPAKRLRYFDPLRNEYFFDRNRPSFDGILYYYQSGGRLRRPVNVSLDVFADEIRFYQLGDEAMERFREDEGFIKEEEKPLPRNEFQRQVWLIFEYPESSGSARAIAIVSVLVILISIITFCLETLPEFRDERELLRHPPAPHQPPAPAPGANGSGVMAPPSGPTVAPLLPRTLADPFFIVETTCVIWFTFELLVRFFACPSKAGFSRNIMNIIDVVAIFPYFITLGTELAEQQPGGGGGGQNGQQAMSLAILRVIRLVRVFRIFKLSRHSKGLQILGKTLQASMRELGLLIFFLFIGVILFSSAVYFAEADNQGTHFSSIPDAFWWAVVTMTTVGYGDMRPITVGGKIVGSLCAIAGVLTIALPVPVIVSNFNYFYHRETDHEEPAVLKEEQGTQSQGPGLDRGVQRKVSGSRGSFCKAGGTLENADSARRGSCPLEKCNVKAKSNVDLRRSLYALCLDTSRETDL
Potassium voltage-gated channel subfamily A member 4 (Rattus norvegicus, UniProt P15385), sequence (P15385 whole entry): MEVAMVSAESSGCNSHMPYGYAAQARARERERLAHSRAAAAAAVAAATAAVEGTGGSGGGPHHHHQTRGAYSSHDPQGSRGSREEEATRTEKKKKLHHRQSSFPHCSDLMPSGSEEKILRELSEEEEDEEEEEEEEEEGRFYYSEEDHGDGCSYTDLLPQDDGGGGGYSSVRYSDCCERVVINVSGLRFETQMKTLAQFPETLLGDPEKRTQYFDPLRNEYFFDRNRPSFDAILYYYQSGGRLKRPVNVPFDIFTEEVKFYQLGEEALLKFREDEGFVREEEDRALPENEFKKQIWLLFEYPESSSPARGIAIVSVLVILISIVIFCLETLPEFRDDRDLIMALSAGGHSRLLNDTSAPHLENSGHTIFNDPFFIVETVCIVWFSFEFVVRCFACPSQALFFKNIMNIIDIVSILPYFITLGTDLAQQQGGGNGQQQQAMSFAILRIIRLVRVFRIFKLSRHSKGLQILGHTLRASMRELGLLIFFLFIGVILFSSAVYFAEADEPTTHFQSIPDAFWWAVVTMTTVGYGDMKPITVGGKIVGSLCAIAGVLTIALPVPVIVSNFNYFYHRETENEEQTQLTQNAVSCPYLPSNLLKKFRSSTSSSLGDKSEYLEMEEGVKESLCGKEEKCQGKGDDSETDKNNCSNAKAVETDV
Potassium voltage-gated channel subfamily A member 4 (Rattus norvegicus), sequence (P15385 whole entry): as above
Potassium voltage-gated channel subfamily A member 1 (Rattus norvegicus), sequence (P10499 whole entry): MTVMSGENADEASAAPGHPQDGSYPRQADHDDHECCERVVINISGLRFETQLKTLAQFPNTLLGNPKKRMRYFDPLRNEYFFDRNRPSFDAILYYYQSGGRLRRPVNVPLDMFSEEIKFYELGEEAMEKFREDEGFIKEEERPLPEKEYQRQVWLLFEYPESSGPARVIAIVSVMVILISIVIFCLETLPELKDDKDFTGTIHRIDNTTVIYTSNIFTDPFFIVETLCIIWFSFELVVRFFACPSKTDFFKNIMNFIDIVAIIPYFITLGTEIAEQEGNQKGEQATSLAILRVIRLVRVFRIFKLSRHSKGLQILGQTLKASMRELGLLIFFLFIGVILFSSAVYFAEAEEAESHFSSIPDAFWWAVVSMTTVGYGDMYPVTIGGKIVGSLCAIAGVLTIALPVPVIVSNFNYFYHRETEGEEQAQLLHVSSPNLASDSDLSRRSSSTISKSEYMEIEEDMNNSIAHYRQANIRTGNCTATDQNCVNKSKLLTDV
Potassium voltage-gated channel subfamily A member 5 (Rattus norvegicus), sequence (P19024 whole entry): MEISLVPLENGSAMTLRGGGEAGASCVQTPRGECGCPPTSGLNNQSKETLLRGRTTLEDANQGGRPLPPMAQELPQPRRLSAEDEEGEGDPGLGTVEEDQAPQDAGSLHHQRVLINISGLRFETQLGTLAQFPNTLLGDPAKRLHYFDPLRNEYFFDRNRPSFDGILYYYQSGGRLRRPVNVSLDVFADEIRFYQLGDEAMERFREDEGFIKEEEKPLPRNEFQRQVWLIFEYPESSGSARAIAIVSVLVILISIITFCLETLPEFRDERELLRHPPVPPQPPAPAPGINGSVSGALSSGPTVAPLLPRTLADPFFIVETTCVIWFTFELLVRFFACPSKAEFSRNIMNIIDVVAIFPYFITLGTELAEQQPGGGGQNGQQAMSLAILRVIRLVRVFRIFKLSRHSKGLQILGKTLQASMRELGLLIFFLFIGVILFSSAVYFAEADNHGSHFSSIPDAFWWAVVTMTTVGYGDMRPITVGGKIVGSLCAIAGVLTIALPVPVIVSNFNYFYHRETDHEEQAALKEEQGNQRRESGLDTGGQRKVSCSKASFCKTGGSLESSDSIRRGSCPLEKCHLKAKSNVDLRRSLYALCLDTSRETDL

| SMILES | inhibition [1] | inhibition [2] | inhibition [3] | IC50 [4] [µM] | IC50 [5] [µM] | IC50 [6] [µM] | inhibition [7] | IC50 [8] [µM] | inhibition [9] | inhibition [10] | inhibition [11] | IC50 [12] [µM] | IC50 [13] [µM] | IC50 [14] [µM] | IC50 [15] [µM] | IC50 [16] [µM] |
| --- | --- | --- | --- | --- | --- | --- | --- | --- | --- | --- | --- | --- | --- | --- | --- | --- |
| Nc1nc(/C=C/CNC(=O)c2cc3cc(Cl)ccc3[nH]2)c[nH]1 | inactive | inactive | inactive | 17 | > 30 | 24 | inactive | 9 | inactive | inactive | inactive | > 30 | > 30 | – | – | – |
| Nc1nc(CCCNC(=O)C2Cc3ccccc3N2)c[nH]1 (stereo not given) | inactive | inactive | inactive | – | – | – | inactive | > 30 | inactive | inactive | inactive | – | – | – | – | – |
| O=c1ccc2c(OCCCCOc3ccccc3)c3ccoc3cc2o1 | – | – | – | 0.17 | 0.45 | 0.13 | – | – | – | – | – | 0.088 | 0.25 | – | – | – |
| Nc1nc(/C=C/CNC(=O)c2cc3ccccc3[nH]2)c[nH]1 | inactive | inactive | inactive | 13 | > 30 | 14 | 42% | 21 | inactive | inactive | inactive | > 30 | > 30 | – | – | – |
| Nc1nc(CCCNC(=O)c2cc(Br)c(Br)[nH]2)c[nH]1 | inactive | inactive | inactive | – | – | – | inactive | > 30 | inactive | inactive | inactive | – | – | – | – | – |
| Nc1ncc(/C=C/CNC(=O)c2ccc[nH]2)[nH]1 [CLATHRODIN] | inactive | inactive | inactive | > 30 | > 30 | > 30 | inactive | > 30 | inactive | inactive | inactive | > 30 | > 30 | – | – | – |
| COc1ccc2[nH]c(C(=O)NC/C=C/c3c[nH]c(N)n3)cc2c1 | inactive | inactive | inactive | – | – | – | inactive | > 30 | inactive | inactive | inactive | – | – | – | – | – |
| Nc1nc(CCCNC(=O)c2cc3ccccc3[nH]2)c[nH]1 | inactive | inactive | inactive | – | – | – | inactive | – | inactive | inactive | inactive | – | – | – | – | – |
| Nc1ncc(/C=C/CNC(=O)c2cc(Br)c(Br)[nH]2)[nH]1 [OROIDIN] | 58% | inactive | 32% | 2.1 | > 30 | 4.9 | inactive | 4.7 | inactive | inactive | 10% | 16 | > 30 | 0.82 | 5.7 | > 10 |
| Nc1nc(/C=C/CNC(=O)c2cc3cc(F)ccc3[nH]2)c[nH]1 | 28% | inactive | inactive | 8.8 | > 30 | 7.9 | inactive | 14 | inactive | inactive | inactive | > 30 | > 30 | – | – | – |
| Nc1nc(/C=C/CNC(=O)c2cccnc2)c[nH]1 | inactive | inactive | inactive | – | – | – | inactive | > 30 | inactive | inactive | inactive | – | – | – | – | – |

Second part, the molecule after the results:

| inhibition [1] | inhibition [2] | inhibition [3] | IC50 [4] [µM] | IC50 [5] [µM] | IC50 [6] [µM] | inhibition [7] | IC50 [8] [µM] | inhibition [9] | inhibition [10] | inhibition [11] | IC50 [12] [µM] | IC50 [13] [µM] | IC50 [14] [µM] | IC50 [15] [µM] | IC50 [16] [µM] | SMILES |
| --- | --- | --- | --- | --- | --- | --- | --- | --- | --- | --- | --- | --- | --- | --- | --- | --- |
| 32% | inactive | 11% | 5.3 | > 30 | 3.7 | 22% | 2.5 | inactive | 10% | inactive | 7.6 | > 30 | – | – | – | Nc1nc(/C=C/CNC(=O)c2cc(Br)c[nH]2)c[nH]1 |
| inactive | inactive | inactive | – | – | – | inactive | > 30 | inactive | inactive | inactive | – | – | – | – | – | CC(C)(C)OC(=O)N1CCC(C(=O)NC/C=C/c2c[nH]c(N)n2)CC1 |
| inactive | inactive | 46% | 12 | > 30 | 11 | 63% | 25 | inactive | inactive | inactive | > 30 | > 30 | > 10 | 0.38 | 9.8 | Cc1[nH]c(C(=O)NC/C=C/c2c[nH]c(N)n2)cc1Br |
| inactive | 68% | 71% | 15 | > 30 | 17 | inactive | 25 | inactive | 72% | inactive | > 30 | > 30 | > 10 | 0.73 | > 10 | Cc1[nH]c(C(=O)NC/C=C/c2c[nH]c(N)n2)cc1Cl |
| inactive | inactive | 90% | 1.5 | > 30 | 1.6 | inactive | 1.4 | inactive | 62% | inactive | 6.1 | > 30 | > 10 | 0.6 | 0.17 | Nc1nc(/C=C/CNC(=O)c2cc(Cl)c(Cl)[nH]2)c[nH]1 |
| 28% | 22% | inactive | – | – | – | inactive | > 30 | inactive | inactive | inactive | – | – | – | – | – | Nc1nc(/C=C/CNC(=O)C2CCNCC2)c[nH]1 |
| inactive | inactive | 33% | 12 | > 30 | 29 | 41% | 17 | inactive | inactive | inactive | > 30 | > 30 | > 10 | 0.23 | > 10 | Cc1[nH]c(C(=O)NC/C=C/c2c[nH]c(N)n2)c(Br)c1Br |
